Reference: ChEMBL document CHEMBL1255434, “Heat stress cognate 70 host protein as a potential drug target against drug resistance in hepatitis B virus” (Antimicrob Agents Chemother, 2010)
The source made the active and inactive calls. The rule behind the calls is not given here.

Legend:
Hepatitis B virus [1] = assay: Antiviral activity against Hepatitis B virus infected in human HepG2(2.2.15) cells assessed as decrease in intracellular viral DNA level at 2.16 uM after 72 hrs by RT-PCR analysis; assay type: functional, organism-based
How it was run: (§1)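 HepG2.2.15 cells (HBV genome-transfected, MEM + 10% FBS) treated 72 h with drug alone or in two-drug combination. Entecavir 0.6 μg/ml (2.16 μM), adefovir 3 μg/ml (5.9 μM), lamivudine 3 μg/ml (13 μM), oxymatrine 30 μg/ml (113 μM). Intracellular HBV DNA by SYBR Green real-time PCR, relative to untreated. Experiment repeated twice; means and SD, Student's t test.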

[2] = Decrease in HscA70-mRNA expression in Hepatitis B virus infected in human HepG2(2.2.15) cells at 13 uM after 24-36 hrs by RT-PCR analysis; assay type: functional, cell-based
Hepatitis B virus [3] = assay: Antiviral activity against Hepatitis B virus infected in human HepG2(2.2.15) cells assessed as decrease in intracellular viral DNA level at 13 uM after 72 hrs by RT-PCR analysis; assay type: functional, organism-based; how it was run: as §1

Compound: C=C1[C@H](CO)[C@@H](O)C[C@@H]1n1cnc2c(=O)[nH]c(N)nc21
- Activity (Hepatitis B virus [1]): Active

Compound: Nc1ccn([C@@H]2CS[C@H](CO)O2)c(=O)n1
- Activity [2]: inactive
- Activity (Hepatitis B virus [3]): Active
